# Experimental data published in the EternaBench riboswitch data.
# Experiments:
# [1] = tested on: MS2 coat protein; test: apparent Kd, MS2 coat protein; higher = weaker binding; RNA-MaP array; theophylline 2 mM where present
# In short: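 Stalled E. coli RNA polymerase transcribed the designs on Illumina sequencing-chip clusters. SNAP-549-labelled MS2 coat protein was titrated from 0.7 or 1.5 nM, doubling to 3 µM, without and then with constant ligand, in 100 mM Tris-HCl pH 7.5, 80 mM KCl, 4 mM MgCl2, BSA, DTT, yeast tRNA and Tween-20. Per-cluster binding curves were fitted to green signal normalised to red-channel RNA signal and control-cluster median Fmax. The apparent Kd is the median of the filtered fits.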
# [2] = tested on: MS2 coat protein; test: apparent Kd, MS2 coat protein; higher = weaker binding; RNA-MaP array
# In short: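 For each design, the apparent Kd is the median of binding-curve fits across its clusters. Designs measured on fewer than 10 clusters were dropped. The RNAs were transcribed from sequenced DNA templates on an Illumina sequencing chip and incubated at room temperature, with or without input ligand, with fluorescently labeled MS2 coat protein at 1.5 nM to 3 μM.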
# [3] = designed as: ON switch for theophylline, no ligand
# [4] = ligand present: theophylline, designed as: ON switch for theophylline
# [5] = designed as: OFF switch for theophylline, no ligand
# [6] = ligand present: theophylline, designed as: OFF switch for theophylline
# [7] = designed as: ON switch for flavin mononucleotide, no ligand
# [8] = ligand present: flavin mononucleotide, designed as: ON switch for flavin mononucleotide
# [9] = designed as: OFF switch for flavin mononucleotide, no ligand
# [10] = ligand present: flavin mononucleotide, designed as: OFF switch for flavin mononucleotide
sequence,measurement,setting,value
UUAAGAGGCUAUCAAAUUUGAUUUUGUGAUACCAGAAUAAUUUUAUUCCCUUGGCAGCAUGACAUGAGGAUCACCCAUGUGUCUU,apparent Kd,[1]; [3],35.4 nM
same,apparent Kd,[1]; [4],30.2 nM
UUUGCACAUGAGGAUCACCCAUGUACAGAUACCAGCCUCAUCUACGGCCCUUGGCAGCUGAGACAAUGGUGACAUGAUGGGCUUU,apparent Kd,[1]; [5],12.1 nM
same,apparent Kd,[1]; [6],32.6 nM
UCUUUCUUUGUAGAUACCAGCAUGUUAAGUUUCUUUUGACAUGAGGAUCACCCAUGUACAUGCCCUUGGCAGCUACAUUUUCUUU,apparent Kd,[1]; [3],15.2 nM
same,apparent Kd,[1]; [4],16.5 nM
ACGACGCAUAGUGAUACCAGUAGAACAUGAGGAUCACCCAUGUCUGUGACGCACCACCUCUGCCCUUGGCAGCACUAUGCGUCAG,apparent Kd,[1]; [3],22.7 nM
same,apparent Kd,[1]; [4],22.9 nM
UACAUGAGGAUCACCCAUGUAUACAUGGAUACCAGCGACAAUGGGCGCCCUUGGCAGCUAGUGGAUGGAGGGUGGCCACAGUACU,apparent Kd,[1]; [5],70.2 nM
same,apparent Kd,[1]; [6],71.8 nM
AGCCCUGUACUAGAUACCAGCUACAUGAGGAUCACCCAUGUGCGUCAAGACUGACUGUGUGGCCCUUGGCAGCUGCUCGCAUGUA,apparent Kd,[1]; [5],146 nM
same,apparent Kd,[1]; [6],208 nM
UGGUUUGUGAUGGAUACCAGCAGAGAAAACGUUUAUCCUAACAUGAGGAUCACCCAUGUAUGCCCUUGGCAGCUGUUGUGGGCUG,apparent Kd,[1]; [5],36 nM
same,apparent Kd,[1]; [6],38.9 nM
UAUAUGGUGAUGGAUACCAGCAGAGAAAACGUUUAUCCUAACAUGAGGAUCACCCAUGUAUGCCCUUGGCAGCUGUUGUUAUAUA,apparent Kd,[1]; [5],37.9 nM
same,apparent Kd,[1]; [6],29.7 nM
AAAGAUACCAGAGAUACCAGCCAAAAUUAAAAUAAAACCUCACAUGAGGAUCACCCAUGUGGCCCUUGGCAGCUCCCUUGGCAGC,apparent Kd,[1]; [5],12.5 nM
same,apparent Kd,[1]; [6],53.7 nM
UGUAACAUGAGGAUCACCCAUGUGAGUGAUACCAGAUUAGUAUUAGUCCCUUGGCAGCACGUUGGGCGAGUGUAUAGUCUAUGCG,apparent Kd,[1]; [3],147 nM
same,apparent Kd,[1]; [4],113 nM
AGUGUUAUAACUGAUACCAGACCUUUGCUUAUACAUGAGGAUCACCCAUGUAAAAUGGCGGUCCCUUGGCAGCAGAGAAUACGCA,apparent Kd,[1]; [3],68 nM
same,apparent Kd,[1]; [4],13.2 nM
AGCCUAUUACAUGAGGAUCACCCAUGUGAUACCAGUCAGGAAACUGACCCUUGGCAGCGCAUGAGGAUCACCCAUGCGCGAGGCA,apparent Kd,[1]; [5],11 nM
same,apparent Kd,[1]; [6],11.9 nM
AAAACACAUGAGGAUCACCCAUGUCAUGAUACCAGUCCACAUGAGGACCCUUGGCAGCAUAAAAUGGGUAACAUGAGGAUAACCC,apparent Kd,[1]; [5],29.6 nM
same,apparent Kd,[1]; [6],82.8 nM
GGAUUAAGCUAGAAGGUACGAUCACCGUGAUGGUAAGGAUAUAGAACGAUGCCGAUUCCAACAUGAGGAUCACCCAUGUUCCUA,apparent Kd,[2]; [7],447 nM
same,apparent Kd,[2]; [8],260 nM
GGACAACAUGAGGAUCACCCAUGUGAGAAGUGCAAAGGAUAUCGCAGAAGUGAUAACGAACGAGAAGGUUGCCUCU,apparent Kd,[2]; [7],23.6 nM
same,apparent Kd,[2]; [8],10.1 nM
AAAUAAGAGGAGAAGGGCAAAAUGUCGAACCGAGCAGGAUAUCCACAGAACAUGAGGAUCACCCAUGUGGUCAAACAGUACAAA,apparent Kd,[2]; [7],54.4 nM
same,apparent Kd,[2]; [8],39 nM
UUGCAUUCUAAUCCUCUUACGACAUGAGGAUCACCCAUGUGUCAGGAUAUUCGAGAAGGAGCGACGAAGAAGGGACUAAUACAC,apparent Kd,[2]; [9],40.7 nM
same,apparent Kd,[2]; [10],32.8 nM
AGAAAUGUAUUAGGAUAUUGGCGCGUAUUACGACAAGAAGGAAUACAUGAGGAUCACCCAUGUAACCCGCUCCGCGGUCCAUGG,apparent Kd,[2]; [9],101 nM
same,apparent Kd,[2]; [10],64.3 nM
CUGACGUCAGGAUAUGCUAAUAAACAACAUAAAAGACAAGUGCAGAAGGGACAUGAGGAUCACCCAUGUGAAAA,apparent Kd,[2]; [9],14.6 nM
same,apparent Kd,[2]; [10],15.3 nM
UAGAAACGUACGGCCGCCACUCGGAAUUGGCUCAGACCAUACGUACAUGAGGAUCACCCAUGUUAGAGGACCGGGUAUAAUCUAA,apparent Kd,"[2]; designed as: ON switch for tryptophan, no ligand",26.7 nM
same,apparent Kd,"[2]; ligand present: tryptophan, designed as: ON switch for tryptophan",20.3 nM
UUGGAUGAAGGAGUGAAAAGCAACUCAGAUACCAGUCUGAGUAAUGACCCUUGGCAGCUGAGAACAUGAGGAUCACCCAUGUGAC,apparent Kd,[2]; [5],15.2 nM
same,apparent Kd,[2]; [6],32.2 nM
CAGUGCGACUCAGGAUAUCAGAACACUAAGGCGUGAGAAGGGAGAACGACACAUGAGGAUCACCCAUGUUAGAGGGAAUGCAUG,apparent Kd,[2]; [9],37.6 nM
same,apparent Kd,[2]; [10],43.7 nM
